In ChEMBL document CHEMBL4014325:
Blank lines part the entries; values can stand above or below the compound they belong to. Calls of active or inactive are those of the source. The calls are words filed in the database; no cut-off is given here.

Columns and labels:
[1] = target: Cystic fibrosis transmembrane conductance regulator (Homo sapiens) (UniProt P13569); test: Inhibition of human wild type CFTR expressed in FRT cells co-expressing halide sensitive YFP-H148Q assessed as reduction in forskolin induced cAMP activated chloride conductance by measuring decrease in iodide influx after 15 mins by fluorescence assay; type: cell-based
Cystic fibrosis transmembrane conductance regulator (Homo sapiens), sequence (P13569 whole entry, looked up): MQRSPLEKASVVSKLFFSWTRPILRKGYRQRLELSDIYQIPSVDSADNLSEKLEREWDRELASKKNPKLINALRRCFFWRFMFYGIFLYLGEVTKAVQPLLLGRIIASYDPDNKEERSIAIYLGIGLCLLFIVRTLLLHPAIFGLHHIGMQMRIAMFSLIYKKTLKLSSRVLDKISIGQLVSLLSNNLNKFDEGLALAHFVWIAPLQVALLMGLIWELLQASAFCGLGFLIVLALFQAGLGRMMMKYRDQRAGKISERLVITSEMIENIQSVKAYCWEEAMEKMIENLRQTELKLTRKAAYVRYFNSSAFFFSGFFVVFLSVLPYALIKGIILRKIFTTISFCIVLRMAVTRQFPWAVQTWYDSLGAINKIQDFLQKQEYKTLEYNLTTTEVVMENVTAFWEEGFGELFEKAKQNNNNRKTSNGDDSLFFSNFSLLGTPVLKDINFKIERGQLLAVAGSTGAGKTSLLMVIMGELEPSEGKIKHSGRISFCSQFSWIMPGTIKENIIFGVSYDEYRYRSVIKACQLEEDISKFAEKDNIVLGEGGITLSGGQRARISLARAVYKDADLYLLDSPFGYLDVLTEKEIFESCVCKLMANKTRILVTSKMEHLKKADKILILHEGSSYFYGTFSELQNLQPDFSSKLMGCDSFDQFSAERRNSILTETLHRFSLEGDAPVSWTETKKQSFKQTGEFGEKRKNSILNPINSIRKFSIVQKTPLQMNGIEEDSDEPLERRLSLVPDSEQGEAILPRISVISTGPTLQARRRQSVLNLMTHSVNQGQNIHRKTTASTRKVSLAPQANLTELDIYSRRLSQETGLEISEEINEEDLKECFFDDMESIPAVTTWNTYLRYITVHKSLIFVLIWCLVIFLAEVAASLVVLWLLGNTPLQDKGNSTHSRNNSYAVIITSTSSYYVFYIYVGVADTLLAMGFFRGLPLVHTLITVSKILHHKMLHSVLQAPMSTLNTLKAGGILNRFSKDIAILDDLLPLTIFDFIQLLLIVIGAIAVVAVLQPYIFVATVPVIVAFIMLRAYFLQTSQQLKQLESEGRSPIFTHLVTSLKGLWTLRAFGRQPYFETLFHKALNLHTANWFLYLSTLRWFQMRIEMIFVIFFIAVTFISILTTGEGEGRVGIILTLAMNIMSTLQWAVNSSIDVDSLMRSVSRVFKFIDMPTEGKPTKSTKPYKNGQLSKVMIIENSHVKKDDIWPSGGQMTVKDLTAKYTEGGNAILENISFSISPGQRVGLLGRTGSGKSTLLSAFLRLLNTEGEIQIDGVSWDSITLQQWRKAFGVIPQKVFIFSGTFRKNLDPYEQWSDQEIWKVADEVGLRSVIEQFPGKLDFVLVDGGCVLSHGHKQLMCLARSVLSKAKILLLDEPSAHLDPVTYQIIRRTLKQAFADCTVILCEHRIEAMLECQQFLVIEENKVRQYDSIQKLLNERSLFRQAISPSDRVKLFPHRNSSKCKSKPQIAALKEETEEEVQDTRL
Procedure, shortened: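 FRT cells co-expressing YFP and wild-type CFTR, washed with PBS. Incubated 15 min with compound in PBS containing 20 μM forskolin. Plate reader baseline 2 s, then 12 s after rapid addition of I⁻-containing solution; initial I⁻ influx rate computed.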

[2] = Cytotoxicity against human HT-29 cells assessed as cell survival at 5 uM after 8 hrs by alamar blue assay relative to control; type: cell-based; conditions: read-out: Survival
Procedure, shortened: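 Cells cultured overnight, then exposed to compound at 5 μM for 8 h. Viability read by Alamar Blue per kit instructions. Table reports n=3.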

[3] = Drug level in aqueous solution treated with 2-(2-Bromo-2,2-difluoro-acetylamino)-5,6,7,8-tetrahydro-4H-cyclohepta[b]thiophene-3-carboxylicacid-o-tolylamide after 3 days by ESI-LCMS analysis
Procedure, shortened: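 Duplicate samples of 100 μM compound in H₂O (20% DMSO) with 100 μM 5-chloro-3-phenyl-2,1-benzisoxazole as internal standard. Kept at 25 °C for 3 days and analysed daily by ESI-LCMS for the parent compound and the oxalamic acid degradation product.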

[4] = Solubility of compound in DMSO; type: physicochemical
Anoctamin-1 [5] = target: T1, Anoctamin-1 (Homo sapiens, UniProt Q5XXA6); test: Inhibition of human TMEM16A expressed in FRT cells assessed as reduction of ATP-induced in chloride conductance preincubated for 5 mins followed by ATP addition by short-circuit current assay; type: cell-based
T1 sequence (Q5XXA6 whole entry): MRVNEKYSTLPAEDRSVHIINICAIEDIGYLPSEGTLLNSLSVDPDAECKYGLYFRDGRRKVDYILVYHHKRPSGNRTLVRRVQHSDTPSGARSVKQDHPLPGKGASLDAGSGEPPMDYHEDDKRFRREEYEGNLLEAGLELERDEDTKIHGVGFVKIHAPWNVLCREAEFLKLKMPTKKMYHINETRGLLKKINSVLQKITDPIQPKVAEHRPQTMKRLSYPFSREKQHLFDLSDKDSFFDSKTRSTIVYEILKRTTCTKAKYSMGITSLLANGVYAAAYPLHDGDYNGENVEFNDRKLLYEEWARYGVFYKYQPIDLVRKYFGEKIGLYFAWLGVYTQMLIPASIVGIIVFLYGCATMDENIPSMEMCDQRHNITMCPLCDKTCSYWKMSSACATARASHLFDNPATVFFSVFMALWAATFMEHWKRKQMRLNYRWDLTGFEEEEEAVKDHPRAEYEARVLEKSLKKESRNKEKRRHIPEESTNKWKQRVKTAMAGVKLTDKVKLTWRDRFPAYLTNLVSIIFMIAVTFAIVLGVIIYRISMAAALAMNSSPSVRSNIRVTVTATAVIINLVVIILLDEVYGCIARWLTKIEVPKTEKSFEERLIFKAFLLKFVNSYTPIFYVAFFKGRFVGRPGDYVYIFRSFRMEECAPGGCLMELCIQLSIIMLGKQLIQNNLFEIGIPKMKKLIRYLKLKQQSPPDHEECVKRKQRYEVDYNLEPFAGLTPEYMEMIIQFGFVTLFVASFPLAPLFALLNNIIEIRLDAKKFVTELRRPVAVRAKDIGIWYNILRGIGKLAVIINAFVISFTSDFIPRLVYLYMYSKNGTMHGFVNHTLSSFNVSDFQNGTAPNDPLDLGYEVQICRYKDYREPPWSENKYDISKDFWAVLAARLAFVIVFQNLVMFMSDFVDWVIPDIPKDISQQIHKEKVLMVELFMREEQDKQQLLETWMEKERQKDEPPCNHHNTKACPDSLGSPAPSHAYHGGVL

Anoctamin-2 [6] = target: T2, Anoctamin-2 (Homo sapiens, UniProt Q9NQ90); test: Inhibition of TMEM16B (unknown origin) expressed in FRT cells assessed as reduction of ATP-induced chloride conductance preincubated for 20 mins followed by ATP addition by short-circuit current assay; type: cell-based
T2 sequence (Q9NQ90 whole entry): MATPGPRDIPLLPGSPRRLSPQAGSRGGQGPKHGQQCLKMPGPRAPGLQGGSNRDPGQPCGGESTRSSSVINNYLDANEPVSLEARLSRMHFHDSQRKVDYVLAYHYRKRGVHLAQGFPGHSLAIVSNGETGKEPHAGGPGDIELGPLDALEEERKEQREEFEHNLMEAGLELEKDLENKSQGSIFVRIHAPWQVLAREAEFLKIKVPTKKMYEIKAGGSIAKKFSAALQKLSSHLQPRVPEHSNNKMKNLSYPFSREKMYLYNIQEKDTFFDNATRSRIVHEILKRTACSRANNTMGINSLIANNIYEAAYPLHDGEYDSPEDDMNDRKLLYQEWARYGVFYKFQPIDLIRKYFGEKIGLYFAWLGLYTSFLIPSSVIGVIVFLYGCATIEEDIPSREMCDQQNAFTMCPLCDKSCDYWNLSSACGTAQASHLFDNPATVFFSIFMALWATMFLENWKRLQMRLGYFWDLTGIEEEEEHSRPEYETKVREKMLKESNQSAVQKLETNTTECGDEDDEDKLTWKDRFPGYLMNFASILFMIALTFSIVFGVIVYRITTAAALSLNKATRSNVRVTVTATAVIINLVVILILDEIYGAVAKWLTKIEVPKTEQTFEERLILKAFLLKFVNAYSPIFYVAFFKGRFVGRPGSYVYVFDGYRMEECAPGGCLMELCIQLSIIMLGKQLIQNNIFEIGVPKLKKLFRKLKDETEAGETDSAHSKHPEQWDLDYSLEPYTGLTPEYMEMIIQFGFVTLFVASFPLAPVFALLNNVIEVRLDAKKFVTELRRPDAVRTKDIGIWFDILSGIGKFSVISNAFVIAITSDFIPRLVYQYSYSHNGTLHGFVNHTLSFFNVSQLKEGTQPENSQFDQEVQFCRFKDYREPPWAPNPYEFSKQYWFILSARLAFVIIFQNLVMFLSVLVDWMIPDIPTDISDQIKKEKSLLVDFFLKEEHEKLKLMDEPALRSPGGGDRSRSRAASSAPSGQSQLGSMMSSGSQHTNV

Anoctamin-2 [7] = target: T2, Anoctamin-2; test: (§1) Inhibition of human TMEM16B expressed in FRT cells co-expressing iodide sensitive fluorescent protein YFP-H148Q/I152L/F46L assessed as reduction in ATP-induced Ca2+ activation-mediated chloride current by measuring decrease in iodide influx preincubated for 10 mins followed by ATP/iodide addition by fluorescence assay; type: cell-based
Procedure, shortened: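 FRT cells co-expressing YFP and TMEM16B, given compound for 10 min, then I⁻ solution with ATP added. Fluorescence read by plate reader; initial I⁻ influx rate computed. IC₅₀ from concentration-inhibition data; n=3.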

Anoctamin-1 [8] = target: T1, Anoctamin-1; test: Inhibition of TMEM16A (unknown origin) expressed in Xenopus laevis oocytes at -60 mV holding potential by voltage-clamp assay
[9] = Inhibition of calcium activated chloride channel in ATP-activated human HT-29 cells expressing YFP-H148Q/152L assessed as reduction in iodide influx preincubated for 10 mins followed by ATP addition by fluorescence assay
Procedure, shortened: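 Endogenous non-TMEM16A CaCC in HT-29 cells expressing YFP, read by plate reader. Initial rate of I⁻ influx taken as a linear measure of channel function. IC₅₀ from concentration-inhibition data; n=3.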

Liver = test: Metabolic stability in rat liver microsomes at 10 uM after 180 mins in presence of NADPH by LC/MS analysis; type: ADME, microsome; conditions: 3 h
Procedure, shortened: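 10 μM compound shaken at 37 °C with rat liver microsomes (1 mg protein/mL) in 100 mM potassium phosphate buffer with 1 mM NADPH, sampled at 2–180 min. Quenched on ice with ice-cold ethyl acetate, centrifuged, supernatant dried and redissolved. Parent compound quantified by C₁₈ reverse-phase LC/MS (5–95% acetonitrile gradient); mean ± SEM, n=3.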

Anoctamin-1 [10] = target: T1, Anoctamin-1; test: as §1, with “TMEM16A” for “TMEM16B”; type: cell-based
Procedure, shortened: (§2)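 FRT cells stably expressing human TMEM16A and YFP, plated at 20,000 cells/well and used 24–48 h later. An equal volume of 140 mM I⁻ solution containing 300 μM ATP was added, and reading continued 12 s at 400 ms/point. Initial I⁻ influx rate fitted by nonlinear regression; IC₅₀ from concentration-inhibition data.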

[11] = target: T3, Anoctamin-1 (Homo sapiens) (UniProt Q5XXA6); test: as §1, with “TMEM16A” for “TMEM16B”; type: cell-based; procedure, shortened: as §2
T3 sequence (whole entry): T1 sequence (Q5XXA6 whole entry)

inhibition [1]: inactive
Compound: O=C(Nc1ccc(F)cc1)c1c(NC(=O)C(F)(F)I)sc2c1CCCCC2

Compound: Cc1ccccc1NC(=O)c1c(NC(=O)C(F)(F)I)sc2c1CCCCC2
viability at 8 h, 5 µM [2]: 96%
inhibition [1]: inactive

Compound: Cc1ccccc1NC(=O)c1c(NC(=O)C(=O)F)sc2c1CCCCC2
Drug metabolism [3]: Metabolite detected

Compound: Cc1ccccc1NC(=O)c1c(NC(=O)C(F)(F)Cl)sc2c1CCCCC2
viability at 8 h, 5 µM [2]: 98%
inhibition [1]: inactive

Compound: Cc1ccccc1NC(=O)c1c(NC(=O)C(=O)O)sc2c1CCCCC2
Drug metabolism [3]: Metabolite detected

solubility [4]: Insoluble
Compound: O=C(Nc1ccccc1OC(F)(F)F)c1c(NC(=O)C(F)(F)Cl)sc2c1CCC2

solubility [4]: Insoluble
Compound: O=C(Nc1ccccc1OC(F)(F)F)c1c(NC(=O)C(F)(F)Br)sc2c1CCC2

inhibition [1]: inactive
Compound: O=C(Nc1ccccc1)c1c(NC(=O)C(F)(F)F)sc2c1CCCCC2

Compound: CCc1c(C)nc(SCC(=O)Nc2nc(-c3ccc(OC)cc3)cs2)nc1O
IC50 (Anoctamin-1 [5]): 1 µM
viability at 8 h, 5 µM [2]: 97%
inhibition [1]: inactive
IC50 (Anoctamin-2 [6]): 4 µM

Compound: COc1cc(Nc2ccc([N+](=O)[O-])cc2C(=O)O)cc2ccccc12
IC50 (Anoctamin-1 [5]): 1.6 µM
IC50 (Anoctamin-2 [7]): 13 µM
viability at 8 h, 5 µM [2]: 100%
inhibition [1]: inactive
IC50 (Anoctamin-1 [8]): 0.08 µM
IC50 [9]: > 20 µM

inhibition [1]: inactive
Stability (Liver): Unstable
Compound: COc1ccccc1/C=N/NC(=O)COc1ccc(Cl)cc1C

IC50 (Anoctamin-1 [10]): > 20 µM
Compound: CCC(=O)Nc1sc2c(c1C(=O)Nc1ccccc1OC(F)(F)F)CCCCC2

Compound: Cc1ccccc1NC(=O)c1c(NC(=O)C(F)(F)F)sc2c1CCCCC2
inhibition [11]: Dose-dependent effect
viability at 8 h, 5 µM [2]: 99%
inhibition [1]: inactive
IC50 [9]: 4 µM

Compound: Cc1ccccc1NC(=O)c1c(NC(=O)C(O)(F)F)sc2c1CCCCC2
Drug metabolism [3]: Metabolite detected

IC50 (Anoctamin-1 [10]): > 20 µM
Compound: CCC(=O)Nc1sc2c(c1C(=O)Nc1ccccc1C)CCCCC2
